Where “and” joins values, the source holds several entries; their conditions need not be identical. Equal values may be shown once. The campaign covered roughly 300,000 compounds. About 4,400 (1.5%) were called active. The sample holds actives, similar compounds and a random draw of the others, so the mix is not that of the screen.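 How the source made its calls: active means mean inhibition across valid replicates above about 55% (limit read from the data); inconclusive means mean below that limit but half or more replicates reach it; inactive means mean below it, under half of replicates reach it.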 More than one record can exist for a structure, and the calls need not agree.
Assay: Trypanosoma cruzi replication blockers in host cells – luminescence, NIH3T3 host cells, primary screen (AID 1885);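 further: signal also drops with host cell toxicity which is not excluded here; 0% = plate median of DMSO wells and 100% = zero luminescence signal; higher percent means less beta-gal luminescence so fewer parasites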
Details: T. cruzi beta-gal in NIH3T3, luminescence, 90 h; stronger effect = higher value; concentration not given here
How it was run: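 System – NIH/3T3 host cells with β-galactosidase reporter T. cruzi · Doses – single 50 nL compound addition per well in DMSO · Reagent – 5000 T. cruzi trypomastigotes/well · Medium – Low-serum DMEM with 2% FBS · Timing – ≥90 h infection period, 3 h prior cell attachment · Evaluation – parasite load inhibition, % · Technique – GalScreen luminescence, 60 min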

| Structure (SMILES) | inhibition |
| --- | --- |
| COc1ccc(C2CC(=O)Oc3ccc(C(C)(C)C)cc32)cc1 (stereo unspecified) | -9.82% (inactive) |
| Oc1c(CN2CCN(c3ccc(F)cc3)CC2)cc(Cl)c2cccnc12 | 59.9% (active) |
| O=S(=O)(Nc1cccc(-c2ccc(N3CCOCC3)nn2)c1)c1ccc(Cl)c(Cl)c1 | -4.53% (inactive) |
| O=C(COc1cccc2ccccc12)Nc1cc(S(=O)(=O)N2CCOCC2)ccc1N1CCOCC1 | 2.7% (inactive) |
| COc1ccc(-n2nnnc2CNC(=O)c2ccc3ccccc3c2)cc1 | -2.55% (inactive) |
| CCN1CCN(c2ccc(S(=O)(=O)N3CCCCC3)cc2NC(=O)c2cccc(NC(C)=O)c2)CC1 | 0.05% (inactive) |
| NC(=O)Cn1nc([N+](=O)[O-])nc1Oc1ccc(Br)cc1 | 88.1% (active) |
| CCc1ccccc1NC(=O)c1ccc2snnc2c1 | -10.4% (inactive) |
| Cc1ccc(C2CC(c3cccc(C)c3)n3nc(N)nc3N2)cc1 (stereo unspecified) | 36.3% (inactive) |
| COc1ccc(CNC(=O)C(=O)N2CCC3(CC2)OCCN3S(=O)(=O)c2ccc(C)cc2)cc1 | -4.09% (inactive) |
| CC(C)c1nc(SCC(=O)NC(=O)NC(C)(C)C)n[nH]1 | -2.85% (inactive) |
| Cn1ccc(=Nc2ccc(NC(=O)c3ccc(N=c4ccn(C)c5ccc([N+](=O)[O-])cc45)cc3)cc2)cc1 | 33.3% (inactive) |
| O=C(c1cc(C(=O)N2CCN(c3ccc(F)cc3)CC2)cc([N+](=O)[O-])c1)N1CCN(c2ccc(F)cc2)CC1 | 45.8% (inactive) |
| Cc1occc1C(=O)NC1CCCN(Cc2ccc(CC(C)C)cc2)C1 (stereo unspecified) | 57.7% (active) |
| O=C(CSc1ncnc2c1nnn2Cc1ccc(F)cc1)NC1CCCC1 | 59.1% (active) |
| COc1cc(/C=C2/SC(=S)N(Cc3ccccc3)C2=O)cc(OC)c1O | -5.6% (inactive) |
| Cc1ccc(S(=O)(=O)N2CCCC2C(=O)OCc2nc3sc(C)c(C)c3c(=O)[nH]2)cc1 (stereo unspecified) | -13% (inactive) |
| Cc1[nH]nc(-c2ccc(OCc3cnn(-c4ccccc4)c3)cc2O)c1Oc1ccc(Cl)cc1 | 57.6% (active) |
| Clc1ccc(Nc2nc(-c3cccs3)cs2)nc1 | 42.7% (inactive) |
| O=C(/C=C/c1ccc(Cl)c([N+](=O)[O-])c1)c1ccc(O)cc1 | -0.939% (inactive) |
| Cc1nc2nc(CSc3nc4ccccc4s3)cc(=O)n2[nH]1 | -6.18% (inactive) |
| Cc1cccc(Nc2nc(-c3ccccc3)cs2)n1 | 18.7% (inactive) |
| O=C(CCNC(=O)c1ccc(Br)cc1)Nc1cccc(S(=O)(=O)N2CCCCC2)c1 | 3.39% (inactive) |
| FC(F)(F)c1ccc2c3n(nc2c1)CCN=C3c1ccc(Cl)cc1 | 1.67% (inactive) |

| Structure (SMILES) | inhibition |
| --- | --- |
| CC(C)(C)[C@H]1C=C(C(=O)NCc2ccccc2)O[C@@H](OCc2ccc(CO)cc2)C1 | 7.55% (inactive) |
| Cc1cc2nc3n(c2cc1C)CC1CC(C(=O)NCCC(C)C)N(C)C31 (stereo unspecified) | -2.62% (inactive) |
| COc1ccc(OCc2cc(C(=O)NCC3(C)COC3)no2)c(Cl)c1 | -0.702% (inactive) |
| Cc1nc(NC(=O)c2cccc(Cl)c2)sc1-c1csc(Nc2cccc(Cl)c2)n1 | -1.87% (inactive) |
| CCN(CC)CCCSc1nc2ccccc2s1 | 69.6% (active) |
| CCCN(CCC)c1nc2c(C)cccn2c(=O)c1/C=C1/SC(=S)N(Cc2ccco2)C1=O | 68.2% (active) |
| Cc1ccc(-c2nn(-c3ccccc3)cc2/C=N/NC(=O)c2ccc3c(c2)OCO3)cc1 | 28% (inactive) |
| CN(C)CCOCCOc1ccc(Cl)c2ccccc12 | 33.2% (inactive) |
| CS(=O)(=O)c1ccc2nc(NC(=O)c3ccc(N4CCCC4=O)cc3)sc2c1 | 0.975% (inactive) |
| CCOc1ccc2nc(N(CCCN(C)C)C(=O)c3ccc(C(=O)c4ccccc4)cc3)sc2c1 | 34.6% (inactive) |
| CC1(C)CC(N2CCN(C(c3ccccc3)c3ccccc3)CC2)=CC(=[N+]2CCCCC2)C1 | 63.6% (active) |
| O=C(OCC(=O)N1CCCC1=O)c1cc(S(=O)(=O)N2CCOCC2)ccc1Cl | -8.41% (inactive) |
| Cc1[nH]c2ccccc2c1CCN(Cc1cccs1)C(=S)NC(C)(C)C | 26.1% (inactive) |
| OC(COc1cccc2ccccc12)CN1CCN(c2ccccn2)CC1 (stereo unspecified) | -13.7% (inactive) |
| Cc1ccc(-c2csc(NC(=O)C3=COCCO3)n2)cc1C | 71.6% (active) |
| Cc1ccc(S(=O)(=O)n2cccc2CO)cc1 | -12.2% (inactive) |
| COc1ccccc1C(=O)Nc1ccc(Nc2ccccc2)cc1 | -9% (inactive) |
| CC(=O)Nc1cccc(C(=O)OCC(=O)Nc2nnc(-c3ccccc3)o2)c1 | -2% (inactive) |
| CC(=O)NCCC(=O)Nc1cc(S(=O)(=O)N2CCOCC2)ccc1N1CCOCC1 | -12% (inactive) |
| CCOC(=O)C1=C(C)Nc2sc(C(=O)c3ccc(Br)cc3)c(N)c2C1c1ccc(C(=O)OC)cc1 (stereo unspecified) | 76.1% (active) |
| Fc1ccccc1COc1ccccc1CNCc1ccncc1 | 65.1% (active) |
| CCOc1cc(C(=O)O)ccc1OCCOc1ccccc1 | 3.5% (inactive) |
| CN(C)CCN(C(=O)C1=COCCO1)c1nc2ccc(Cl)cc2s1 | 41.8% (inactive) |
| CCC(C)(C)n1nnnc1C(c1ccccc1OC)N1CCSCC1 (stereo unspecified) | -14.5% (inactive) |

| Structure (SMILES) | inhibition |
| --- | --- |
| COc1ccc(CCNC(=O)c2cc3sccc3n2C)cc1OC | -11.3% (inactive) |
| CN1CCN(/N=C/c2ccc(C#N)cc2)CC1 | 48.6% (inactive) |
| c1ccc(-c2nnc(N3CCOCC3)c3ccccc23)cc1 | -1.66% (inactive) |
| Cc1ccccc1Nc1nc(N)nc(CSc2ccccc2)n1 | 4.95% (inactive) |
| Cc1ccc(-c2cc(=O)[nH]c(NCc3ccccc3)n2)cc1 | -16.4% (inactive) |
| O=C(Cn1cnc([N+](=O)[O-])n1)NCCc1ccccc1 | 76.4% (active) |
| O=C(CNS(=O)(=O)c1ccccc1)N1CCN(C(=O)c2ccco2)CC1 | -1.99% (inactive) |
| O=C(NCc1ccccc1)C1=C[C@@H](c2ccc(C(F)(F)F)cc2)C[C@@H](OCc2ccc(CO)cc2)O1 | 63% (active) |
| c1ccc(Cc2ccc(OCCn3ccnc3)cc2)cc1 | 28.2% (inactive) |
| CCOC(=O)C1=C(c2ccccc2)N=C2SCC(=O)N2C1c1ccc(O)c(OC)c1 (stereo unspecified) | -14.5% (inactive) |
| COc1ccc(C(=O)NCC2CCCN2S(=O)(=O)c2cccs2)cc1OC (stereo unspecified) | -3.88% (inactive) |
| S=C(NCCc1ccccc1)N1CCn2cccc2C1c1ccncc1 (stereo unspecified) | 23.4% (inactive) |
| O=C1CSC(c2ccccc2)N1c1nc(-c2ccc(Cl)cc2Cl)cs1 (stereo unspecified) | 28.7% (inactive) |
| CN(C)CCCN(C(=O)c1ccc(S(=O)(=O)N2CCCc3ccccc32)cc1)c1nc2ccc(F)cc2s1 | 22.9% (inactive) |
| CN1CCc2ccccc2C1Cc1ccccc1NC(=O)c1sc2ccccc2c1Cl (stereo unspecified) | 54.6% (active) |
| COc1ccc(CNS(=O)(=O)c2cc3c4c(c2)CCN4C(=O)CC3)cc1 | -11.2% (inactive) |
| CCOc1cc(NC(=O)c2ccccc2C(=O)O)c(OCC)cc1NC(=O)c1ccccc1F | 60.5% (active) |
| CC(=O)c1ccc(S(=O)(=O)NCc2nnnn2-c2ccccc2)cc1 | -4.22% (inactive) |
| Cc1cc(C)c2[nH]c(=O)c(CN(Cc3ccccc3)C(=S)NCCCN(C)C)cc2c1 | 59.1% (active) |
| CC(C)Cc1nc(N2CCOCC2)c(C#N)c2c1CCC2 | 9.81% (inactive) |
| Cc1ccc(-c2nn(-c3ccccc3)cc2C(=O)NCCCN2CCCC2=O)cc1 | -2.8% (inactive) |
| COc1ccc(NC(=O)CN(C)C(=O)/C=C/c2cn(Cc3ccccc3)nc2-c2cccnc2)cc1 | 4% (inactive) |
| COc1ccc(-c2oc(/N=C/N3CCCC3)c(C#N)c2-c2ccc(OC)cc2)cc1 | 57.6% (active) |
| O=C(Nc1ccccc1N1CCCC1)c1ccc(F)c(S(=O)(=O)N2CCOCC2)c1 | -5.53% (inactive) |

| Structure (SMILES) | inhibition |
| --- | --- |
| O=C(Nc1cccc2cccnc12)c1cccc(Cl)c1 | -33.4% (inactive) |
| CCCCN(C(=O)c1ccc(C)o1)c1c(N)n(CCCC)c(=O)[nH]c1=O | -0.399% (inactive) |
| O=C(NCCN1CCOCC1)c1cc(-c2cccs2)nc2ccccc12 | -5.61% (inactive) |
| COc1cccc(NC(=S)N(CCc2c(C)[nH]c3ccccc23)Cc2ccco2)c1 | 18.1% (inactive) |
| CCCN(CC(=O)Nc1ccccc1OC)C(=O)CCC(=O)c1ccc(F)cc1 | 0.665% (inactive) |
| CCN(CC(=O)Nc1c(F)cccc1F)C(=O)c1ccc(-c2ccccc2)cc1 | -22.3% (inactive) |
| O=C(Nc1ccc(S(=O)(=O)N2CCCC2)cc1Cl)C1=COCCO1 | -14.4% (inactive) |
| CCN1C(=O)[C@@H]2[C@@H](c3ccc(-c4cccc(Cl)c4)cc3)N3CCC[C@@]3(C(=O)OC)[C@@H]2C1=O | 4.08% (inactive) |
| CCCCN(C)CCCNC(=O)c1cc(-c2cccs2)nc2ccccc12 | 63.8% (active) |
| Cc1cc(C)c2nc(SCCC#N)nc(C)c2c1 | 1.26% (inactive) |
| CCCNC(=O)c1c(N)n(-c2ccc(S(N)(=O)=O)cc2)c2nc3ccccc3nc12 | -22.9% (inactive) |
| O=[N+]([O-])c1ccc(NCCCN2CCOCC2)c(Cl)c1 | 10.6% (inactive) |
| c1ccc2c(NC3C4CC5CC(C4)CC3C5)nc(N3CCOCC3)nc2c1 (stereo unspecified) | 54.9% (active) |
| Cc1nonc1NC(=O)c1oc2ccccc2c1C | -12.6% (inactive) |
| COc1ccc(N(CC(=O)N2CCOCC2)S(=O)(=O)c2ccccc2)cc1Cl | -3.61% (inactive) |
| CC(NC(=O)CSc1nc2c(cc1C#N)CN(C)CC2)c1ccccc1 (stereo unspecified) | 1.88% (inactive) |
| Cc1cc(-n2nc(C)cc2C)n2nc(C)c(-c3ccccc3)c2n1 | 14.4% (inactive) |
| CCN(CC(=O)Nc1cc(Cl)ccc1C)C(=O)CN1C(=O)NC2(CCCC2)C1=O | 2.7% (inactive) |
| COc1cccc(NC(=O)c2nn(C34CC5CC(CC(C5)C3)C4)cc2[N+](=O)[O-])c1 | 16.7% (inactive) |
| COc1ccc(NC(=O)CCS(=O)(=O)c2cc3c(cc2Cl)NC(=O)CO3)cc1OC | 1.37% (inactive) |
| COc1ccc(N=Cc2c(O)[nH]c3ccccc23)cc1OC | -17.8% (inactive) |
| COc1cc(C(=O)NCC(=O)NCCSc2ccc(Br)cc2)cc(OC)c1OC | -6.77% (inactive) |
| COc1ccc(CCN(C)C(=O)C2CCCN(Cc3ccc(OC)c(OC)c3)C2)cc1OC (stereo unspecified) | 66.2% (active) and 34.7% (inactive) |
| O=C1C=C(c2ccc(Cl)cc2)C(=O)N1Nc1ccccc1 | 44.2% (inactive) |

Source: PubChem BioAssay AID1885 (Broad Institute, 2009)
